The values below come from ChEMBL document CHEMBL1127371, “Acyl CoA:cholesterol acyltransferase (ACAT) inhibitors: synthesis and structure-activity relationship studies of a new series of trisubstituted imidazoles” (J Med Chem, 1994).

The target in assay [1] is T1, Sterol O-acyltransferase 1 (Rattus norvegicus, UniProt O70536).
T1 sequence (O70536 whole entry): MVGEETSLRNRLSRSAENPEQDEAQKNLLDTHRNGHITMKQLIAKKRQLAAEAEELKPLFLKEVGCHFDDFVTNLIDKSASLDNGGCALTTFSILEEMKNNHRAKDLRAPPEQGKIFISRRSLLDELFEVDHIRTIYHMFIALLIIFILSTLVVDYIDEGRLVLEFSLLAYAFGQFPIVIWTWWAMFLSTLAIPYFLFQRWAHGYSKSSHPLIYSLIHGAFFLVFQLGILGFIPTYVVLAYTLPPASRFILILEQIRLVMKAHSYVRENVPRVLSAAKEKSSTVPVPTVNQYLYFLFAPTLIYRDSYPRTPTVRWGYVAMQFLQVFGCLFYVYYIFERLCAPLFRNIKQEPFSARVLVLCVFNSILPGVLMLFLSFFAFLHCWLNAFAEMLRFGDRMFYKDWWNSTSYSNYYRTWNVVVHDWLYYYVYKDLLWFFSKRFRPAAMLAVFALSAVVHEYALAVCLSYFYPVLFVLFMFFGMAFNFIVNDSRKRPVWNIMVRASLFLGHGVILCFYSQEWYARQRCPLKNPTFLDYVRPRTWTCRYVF
In words: In vitro inhibition of Acyl coenzyme A:cholesterol acyltransferase in rat hepatic microsomes. Set-up: species or system Liver. The method, boiled down: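 Rat hepatic microsomes were incubated with labelled oleoyl-CoA, and formation of labelled cholesterol oleate was measured (pmol/min/mg). Assays were run in duplicate with at least four inhibitor concentrations bracketing the IC50.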

The species entered for assay [2] is Mesocricetus auratus. In words: Evaluated for Syrian hamsters fed with a 2.5% cholesterol-supplemented chow diet for 3 days.
The test system of assay [3] is Cricetinae gen. sp. In words: Tested anti-hypercholesterolaemic value(AHV) is the ratio of observed reduction in serum cholesterol to difference between control and baseline levels x100 at 10 mg/kg/day dose. It counts as functional.
Assay [4] is filed under the species Mesocricetus auratus. In words: Evaluated for Syrian hamsters fed with a 0.8% cholesterol-supplemented chow diet for 7 days.
For assay [5], the species on record is Mesocricetus auratus. In words: Evaluated for Syrian hamsters fed with 0.8% cholesterol-supplemented chow diet for 7 days.
Assay [6] is filed under the species Mesocricetus auratus. Put plainly: Evaluated for Syrian hamsters fed with 2.5% cholesterol-supplemented chow diet for 3 days.

Each structure is given as a SMILES string. Where “and” joins values, the source holds several entries; their conditions need not be identical. Equal values may be shown once.

In assay [1], `CCCCCCCN(Cc1cccc(CSc2nc(-c3ccccc3)c(-c3ccccc3)[nH]2)c1)C(=O)Nc1ccc(F)cc1F` registered an IC50 of 30 nM. As to `O=C(NCCCCCSc1nc(-c2ccccc2)c(-c2ccccc2)[nH]1)Nc1ccc(F)cc1F`, half-maximal inhibition in assay [1] (IC50) was put at 400 nM. In assay [1], `CCCCCCCN(CCCCCSc1ncc[nH]1)C(=O)Nc1ccc(F)cc1F` showed an IC50 of 2900 nM. Against the preceding compound, the IC50 is about 7.2-fold higher. Turning to `CCCCCCCN(CCCCCCCCSc1nc(-c2ccccc2)c(-c2ccccc2)[nH]1)C(=O)Nc1ccc(F)cc1F`, the Serum cholesterol in assay [2] is 271 mg %. In assay [1], this compound yielded an IC50 of 8 nM. In turn, `CCCCCCCN(CCCCCSc1nc(-c2ccccc2)c(-c2ccccc2)[nH]1)C(=O)Nc1c(C(C)C)cccc1C(C)C` displayed a half-maximal inhibitory concentration (IC50) in assay [1] of 230 nM. `CCCCCCCN(CCCCCSc1nc(-c2ccccc2)c(-c2ccccc2)[nH]1)C(N)=Nc1ccccc1`: in assay [1], the IC50 turned out to be 3160 nM. Compared with the last compound, the IC50 is about 14-fold higher. On the same count and under the same terms, for `CCCCCCCN(CCCCCSc1nc(-c2ccccc2)c(-c2ccccc2)[nH]1)C(=O)Cc1ccc(F)cc1F` the value was 25 nM. With `CCCCCCCN(CCCCCSc1nc(-c2ccccc2)c(-c2ccccc2)[nH]1)C(=O)NC1CCCCC1`, in assay [1], it took 10 nM to reach half-maximal inhibition (IC50). As to `CCCCCCCN(CCCCCNc1nc(-c2ccccc2)c(-c2ccccc2)[nH]1)C(=O)Nc1ccc(F)cc1F`, the half-inhibitory concentration (IC50) in assay [1] came out at 3500 nM. Consider `CCCCCCCN(CCCCC[S+]([O-])c1nc(-c2ccccc2)c(-c2ccccc2)[nH]1)C(=O)Nc1ccc(F)cc1F` (stereo not drawn), for which the AHV in assay [3] was found to be 49%. Besides, the Serum cholesterol in assay [4] stood at 278 mg %. The compound also came in with an IC50 in assay [1] of 8 nM. For `CCCCCCCCNC(=O)N(CCCCCSc1nc(-c2ccccc2)c(-c2ccccc2)[nH]1)c1c(F)cc(F)cc1F`, the IC50 in assay [1] amounted to 20 nM. `CCCCCCCN(CCCCCSc1nc(-c2ccccc2)c(-c2ccccc2)[nH]1)C(=O)c1ccc(F)cc1F` gave an IC50 in assay [1] of 60 nM.

For the compound `CCCCCCCN(CCCCCSc1ncc(-c2ccccc2)n1-c1ccccc1)C(=O)Nc1ccc(F)cc1F`, inhibition in assay [1] was half-maximal at 7200 nM (IC50).

Compound `CCCCCCCN(CCCCCCc1nc(-c2ccccc2)c(-c2ccccc2)[nH]1)C(=O)Nc1ccc(F)cc1F` yielded an IC50 in assay [1] of 280 nM. `CCCCCCCCNC(=O)N(CCCCCSc1nc(-c2ccccc2)c(-c2ccccc2)[nH]1)c1ccccc1` registered a Serum cholesterol in assay [2] of 268 mg %. 10 nM corresponded to half-maximal inhibition in assay [1] (IC50). Consider `CCCCCCCN(CCCCCSc1nc(-c2ccccc2)c(-c2ccccc2)[nH]1)C(=O)Nc1c(F)cc(F)cc1F`, for which the AHV in assay [3] was 51%. For the same compound, the Serum cholesterol in assay [2] amounted to 218 mg %. For the same compound, in assay [1], 16 nM corresponded to half-maximal inhibition (IC50). Consider `CCCCCCCN(CCCCCSc1nc(-c2ccccc2)c(-c2ccccc2)[nH]1)C(=O)OC1CCCCC1`, for which, in assay [1], the midpoint of inhibition, the IC50, lay at 50 nM. `CCCCCCCN(CCCCCSc1nc(-c2ccccc2)c(-c2ccccc2)[nH]1)C(=O)NC`: the midpoint of inhibition in assay [1], the IC50, lay at 40 nM.

In assay [1], `CCCCCCCN(CCCCCSc1nc(-c2ccccc2)c(-c2ccccc2)[nH]1)C(=O)NC(C)C` returned an IC50 of 20 nM. This IC50 is about 2-fold lower than that of the compound before.

In turn, `O=C(Nc1ccc(F)cc1F)N(CCCCCSc1nc(-c2ccccc2)c(-c2ccccc2)[nH]1)CCCc1ccccc1` returned an IC50 in assay [1] of 30 nM. Compound `CCCCCCCCNC(=O)N(CCCCCSc1nc(-c2ccccc2)c(-c2ccccc2)[nH]1)Cc1ccccc1` displayed an IC50 in assay [1] of 150 nM. On the same count and under the same terms, next, `O=C(Nc1ccc(F)cc1F)N(CCCCCSc1nc(-c2ccccc2)c(-c2ccccc2)[nH]1)Cc1ccccc1`: 200 nM.

On to `O=C(Nc1ccc(F)cc1F)N(CCCCCSc1nc(-c2ccccc2)c(-c2ccccc2)[nH]1)CCCCc1ccccc1`, for which the IC50 in assay [1] worked out at 50 nM.

For `CCCCCCCN(CCCCCSc1nc(-c2ccccc2)c(-c2ccccc2)[nH]1)C(=O)Cc1ccc(-c2ccccc2)cc1`, in assay [1], the concentration for half-maximal inhibition (IC50) is 160 nM. In the case of `CCCCCCCN(CCCCCSc1nc(-c2ccccc2)c(-c2ccccc2)[nH]1)C(=O)CCC`, the AHV in assay [3] was determined as 43%. Moreover, the Serum cholesterol in assay [4] is 245 mg %. In assay [1], the IC50 stood at 30 nM. On to `CCCCCCCCNC(=O)N(CCCCCSc1nc(-c2ccccc2)c(-c2ccccc2)[nH]1)c1ccc(F)cc1F`, for which inhibition in assay [1] was half-maximal at 40 nM (IC50). The compound `CCCCCCCN(CCCCCSc1nc(-c2ccccc2)c(-c2ccccc2)[nH]1)C(=O)Nc1ccc(-c2ccccc2)cc1` showed an IC50 in assay [1] of 70 nM. Regarding `CCCCCCCN(CCCCCSc1nc(-c2ccccc2)c(-c2ccccc2)[nH]1)C(=O)OCCC`, half-maximal inhibition in assay [1] (IC50) was put at 34 nM. This IC50 is about 2.1-fold lower than that of the compound before. The compound `CCCCCCCN(CCCCCSc1nc(-c2ccccc2)c(-c2ccccc2)[nH]1)C(=O)Nc1ccccc1` registered an IC50 in assay [1] of 23 nM. This IC50 and that of the compound before are within 1.5-fold of each other. For `CCCCCCCN(CC(C)(C)CCSc1nc(-c2ccccc2)c(-c2ccccc2)[nH]1)C(=O)Nc1ccc(F)cc1F`, the IC50 in assay [1] turned out to be 70 nM. In the case of `CCCCCCCN(CCCCCSc1nc(-c2ccccc2)cn1-c1ccccc1)C(=O)Nc1ccc(F)cc1F`, the half-inhibitory concentration (IC50) in assay [1] amounted to 42000 nM. As to `CCCCCCCN(CCCCCSc1nc(-c2ccccc2)c(-c2ccccc2)[nH]1)C(=O)NCCC`, in assay [3], the AHV was found to be 74%. Besides, the Serum cholesterol in assay [4] came out at 199 mg %. The same compound gave an IC50 in assay [1] of 10 nM.

Regarding `CCCCCCCN(Cc1ccc(CSc2nc(-c3ccccc3)c(-c3ccccc3)[nH]2)cc1)C(=O)Nc1ccc(F)cc1F`, the IC50 in assay [1] is 200 nM. Consider `CCCCCCCN(CCCCCS(=O)(=O)c1nc(-c2ccccc2)c(-c2ccccc2)[nH]1)C(=O)Nc1ccc(F)cc1F`, for which the AHV in assay [3] came to 30%. The compound also gave a Serum cholesterol in assay [4] of 318 mg %. In assay [1], this compound displayed an IC50 of 16 nM. As for `CCCCCCCN(CCCCCSc1nc(-c2ccccc2)c(-c2ccccc2)[nH]1)C(=O)CC1CCCCC1`, inhibition in assay [1] was half-maximal at 30 nM (IC50). Compound `CCCCCCCN(CCCCCSc1nc(-c2ccccc2)c(-c2ccccc2)n1C)C(=O)Nc1ccc(F)cc1F` returned an IC50 in assay [1] of 3600 nM. Against the preceding compound, the IC50 is about 120-fold higher. `CCCCCCCN(CCCCCSc1nc(-c2ccccc2)c(-c2ccccc2)[nH]1)C(=O)Nc1ccc(F)cc1F` [LECIMIBIDE]: the AHV in assay [3] is 59% and 61%. The Serum cholesterol came to 253 mg % in assay [5] and 205 mg % in assay [6]. The compound `CCCN(CCCCCSc1nc(-c2ccccc2)c(-c2ccccc2)[nH]1)C(=O)Nc1ccc(F)cc1F` yielded an IC50 in assay [1] of 30 nM.

Take `CCCCCCCN(CCCCCSc1nc(-c2ccccc2)c(-c2ccccc2)[nH]1)C(=O)C(C)C`: the IC50 in assay [1] came out at 100 nM.

In assay [1], `CC(C)NC(=O)N(CCCCCSc1nc(-c2ccccc2)c(-c2ccccc2)[nH]1)c1ccccc1` displayed an IC50 of 80 nM. On to `CC(C)c1cccc(C(C)C)c1NC(=O)NCCCCCSc1nc(-c2ccccc2)c(-c2ccccc2)[nH]1`, for which inhibition in assay [1] was half-maximal at 510 nM (IC50). This IC50 lies about 6.4-fold higher than the previous one. Turning to `CCCCCCCN(CCCCCSc1nc(-c2ccccc2)c(-c2ccccc2)n1-c1ccccc1)C(=O)Nc1ccc(F)cc1F`, the concentration for half-maximal inhibition (IC50) in assay [1] is above 50000 nM.

`CCCCCCCN(CCCCCSc1nc(-c2ccccc2)c(-c2ccccc2)[nH]1)C(N)=O` gave an IC50 in assay [1] of 910 nM. Take `CCCCCCCN(CCCCCSc1nc(-c2ccccc2)c(-c2ccccc2)[nH]1)C(=O)Nc1ccc([N+](=O)[O-])cc1`: the AHV in assay [3] is listed as 38%. In addition, in assay [4], the Serum cholesterol was determined as 277 mg %. For the same compound, the midpoint of inhibition in assay [1], the IC50, lay at 80 nM. `CCCCCCCN(CCCCCSc1nc(-c2ccccc2)c(-c2ccccc2)[nH]1)/C(S)=N\c1c(F)cc(F)cc1F` came in with an IC50 in assay [1] of 30 nM. As to `CCCCCCCN(CCCCCSc1nc(-c2ccccc2)c(-c2ccccc2)[nH]1)/C(S)=N\c1ccc(F)cc1F`, the IC50 in assay [1] came out at 58 nM. For `CCCCCCCN(CCCCCSc1nc(-c2ccccc2)c(-c2ccccc2)[nH]1)C(=O)Oc1ccccc1`, in assay [1], inhibition was half-maximal at 20 nM (IC50). Same read-out and setting: next, `CCCCCCCN(CCSc1nc(-c2ccccc2)c(-c2ccccc2)[nH]1)C(=O)Nc1ccc(F)cc1F`: 70 nM; `CCCCCCCN(CCCCCSc1nc(-c2ccccc2)c(-c2ccccc2)[nH]1)C(=O)c1ccccc1`: 50 nM; `CC(C)NC(=O)N(CCCCCSc1nc(-c2ccccc2)c(-c2ccccc2)[nH]1)c1ccc(F)cc1F`: 40 nM. Still for that read-out and setting: for `O=C(Nc1ccc(F)cc1F)N(CCCCCSc1nc(-c2ccccc2)c(-c2ccccc2)[nH]1)CCc1ccccc1` the value was 170 nM; for `CCCCCCCN(Cc1ccccc1CSc1nc(-c2ccccc2)c(-c2ccccc2)[nH]1)C(=O)Nc1ccc(F)cc1F`, 3600 nM.

Usually IC50 stands for the concentration that gives 50% inhibition. Read a high IC50 as weaker potency.
